Results reported in ChEMBL document CHEMBL4340521, “Subtle modifications to a thieno[2,3-d]pyrimidine scaffold yield negative allosteric modulators and agonists of the dopamine D2 receptor” (Eur J Med Chem, 2019).
Activity calls are given as the source filed them. The calls are words filed in the database; no cut-off is given here.

Key:
[1] = target: T1, D(2) dopamine receptor (Homo sapiens, UniProt P14416); experiment: (§1) Negative allosteric modulation of recombinant human D2L receptor expressed in Flp-In CHO cells assessed as inhibition of dopamine-induced reduction in forskolin stimulated cAMP accumulation by measuring net cooperativity factor preincubated for 30 mins followed by forskolin stimulation and measured after 30 mins by BRET assay; type: functional, cell-based
T1 sequence (P14416 whole entry): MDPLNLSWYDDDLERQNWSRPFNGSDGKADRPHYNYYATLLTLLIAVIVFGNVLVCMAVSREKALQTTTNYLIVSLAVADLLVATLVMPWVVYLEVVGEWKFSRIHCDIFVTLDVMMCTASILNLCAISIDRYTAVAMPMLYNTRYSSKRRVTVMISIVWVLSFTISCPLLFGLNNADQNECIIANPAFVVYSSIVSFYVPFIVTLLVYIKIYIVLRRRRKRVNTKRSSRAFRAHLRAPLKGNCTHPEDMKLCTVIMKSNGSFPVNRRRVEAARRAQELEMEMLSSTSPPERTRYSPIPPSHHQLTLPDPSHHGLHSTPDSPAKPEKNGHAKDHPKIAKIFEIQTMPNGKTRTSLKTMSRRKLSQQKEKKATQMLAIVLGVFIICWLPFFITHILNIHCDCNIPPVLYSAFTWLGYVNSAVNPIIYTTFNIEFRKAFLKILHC

[2] = target: T1, D(2) dopamine receptor; experiment: as §1, with “equilibrium dissociation constant” for “net cooperativity factor”; type: functional, cell-based
[3] = target: T1, D(2) dopamine receptor; experiment: as §1, with “modulation of dopamine efficacy” for “net cooperativity factor”; type: functional, cell-based
[4] = target: T1, D(2) dopamine receptor; experiment: as §1, with “intrinsic efficacy of the modulator” for “net cooperativity factor”; type: functional, cell-based
[5] = target: T1, D(2) dopamine receptor; experiment: as §1, with “equilibrium dissociation constant up to 100 uM” for “net cooperativity factor”; type: functional, cell-based
[6] = test system: CHO; experiment: Modulation of dopamine-induced forskolin stimulated cAMP accumilation in hamster FlpIn CHO cells assessed as BRET signal at 100 uM preincubated for 30 mins followed by forskolin stimulation and measured after 30 mins by BRET assay relative to control; type: cell-based, Cricetinae; settings: Cricetulus griseus, 0.5 h, read-out: Activity
Method in brief: (§2)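 Wild-type FlpIn CHO cells lacking D2R, transfected with CAMYEL cAMP BRET biosensor. Compounds at 1-100 μM plus dopamine 10 μM added 30 min before stimulation, with or without 10 μM forskolin (final). Coelenterazine-h 5 μM final. BRET ratio 535/475 nm read 30 min after stimulation.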

[7] = test system: CHO; experiment: Modulation of dopamine-induced forskolin stimulated cAMP accumilation in hamster FlpIn CHO cells assessed as BRET signal preincubated for 30 mins followed by forskolin stimulation and measured after 30 mins by BRET assay relative to control; type: cell-based; settings: cricetinae, 0.5 h; method in brief: as §2
[8] = target: T1, D(2) dopamine receptor; experiment: Competitive antagonist activity at recombinant human D2L receptor expressed in Flp-In CHO cells assessed as inhibition of dopamine-induced reduction in forskolin stimulated cAMP accumulation preincubated for 30 mins followed by forskolin stimulation and measured after 30 mins by BRET assay; type: functional, cell-based; settings: read-out: pA2 (converted)

| log(activity) [1] | pKb [2] | log(activity) [3] | log(activity) [4] | Activity index [1] | Kb [2] [µM] | Efficacy [3] | Activity [5] | Intrinsic activity [4] | Activity [7] | SMILES | activity at 100 µM [6] [%] | Kb [8] [µM] |
| --- | --- | --- | --- | --- | --- | --- | --- | --- | --- | --- | --- | --- |
| -3 | 5.72 | -3 | 0 |  |  |  |  |  |  | CCN(CC)c1ncnc2sc3c(c12)CCCC3 |  |  |
| -0.32 | 5.13 | 0 | 0 | 0.48 | 7.38 |  |  |  |  | c1nc(NC2CCC2)c2ccsc2n1 |  |  |
|  | 6.13 | -0.85 | 0 |  | 0.74 | 0.14 |  |  |  | CCN(CC)c1ncnc2sc3c(c12)CCC3 |  |  |
| -0.55 | 5.35 | 0 | 0 | 0.28 | 4.5 |  |  |  |  | c1ccc(-c2cc3c(NC4CCC4)ncnc3s2)cc1 |  |  |
| -0.25 | 3.99 | 0 | 0 | 0.57 |  |  |  |  |  | c1nc(NC2CCC2)c2c3c(sc2n1)CCC3 |  |  |
|  |  |  |  |  |  |  | inactive |  |  | c1ccc(Nc2ncnc3sc4c(c23)CCCC4)cc1 |  |  |
|  | 6.04 | -1.22 | 0 |  | 0.91 | 0.06 |  |  |  | c1nc(NC2CCC2)c2c3c(sc2n1)CCCCC3 |  |  |
| -0.04 | 4.03 | 0 | 0 | 0.91 | 92.5 |  |  |  |  | CC(C)(C)Nc1ncnc2sc3c(c12)CCCC3 |  |  |
|  | 5.31 | -0.89 | 0 |  |  | 0.13 |  |  |  | CCN(CC)c1ncnc2sccc12 |  |  |
| -0.47 | 5.72 | 0 | -3 | 0.32 | 1.93 |  |  |  |  | c1ccc(-c2csc3ncnc(NC4CC4)c23)cc1 |  |  |
|  | 4.84 | -3 | 0 |  | 14.5 |  |  |  |  | CCN(CC)c1ncnc2sc3c(c12)CCCCCC3 | 28 |  |
|  | 5.92 | -0.37 | -0.22 |  | 6.35 | 0.43 |  | 0.6 |  | c1ccc(-c2cc3c(NC4CC4)ncnc3s2)cc1 |  |  |
|  | 5.53 | -1.55 | 0 |  | 2.92 | 0.03 |  |  |  | c1nc(NC2CCC2)c2c(C3CCCCC3)csc2n1 |  |  |
|  | 4.93 | -1.04 | 0 |  | 11.6 | 0.09 |  |  |  | c1nc(NC2CC2)c2c(C3CCCCC3)csc2n1 |  |  |
|  |  |  |  |  |  |  | inactive |  |  | CCN(CC)c1ncnc2scc(C3CCCCC3)c12 |  |  |
|  | 6.05 | -1.48 | 0 |  | 0.88 | 0.03 |  |  |  | c1nc(NC2CC2)c2c3c(sc2n1)CCCC3 |  |  |
| -0.61 | 4.71 | 0 | 0 | 0.24 | 19.5 |  |  |  |  | CCN(CC)c1ncnc2sc(C)c(C)c12 |  |  |
|  | 6.25 | -0.65 | -0.72 |  | 0.57 | 0.22 |  | 0.19 |  | c1nc(NC2CCC2)c2c3c(sc2n1)CCCC3 |  |  |
| -0.65 | 4.67 | 0 | -3 | 0.22 | 21.4 |  |  |  |  | c1nc(NC2CC2)c2ccsc2n1 |  |  |

| log(activity) [1] | pKb [2] | log(activity) [3] | log(activity) [4] | Activity index [1] | Kb [2] [µM] | Efficacy [3] | Activity [5] | Intrinsic activity [4] | Activity [7] | SMILES | activity at 100 µM [6] [%] | Kb [8] [µM] |
| --- | --- | --- | --- | --- | --- | --- | --- | --- | --- | --- | --- | --- |
|  | 6.04 | -3 | 0 |  | 0.9 |  |  |  |  | CCN(CC)c1ncnc2sc(-c3ccccc3)cc12 |  |  |
|  | 4.23 | 0 | 0 |  | 59.3 |  |  |  | Dose-dependent effect | c1nc(N2CCCCC2)c2c3c(sc2n1)CCCC3 | 26 |  |
|  |  |  |  |  |  |  | inactive |  |  | CCN(CC)c1ncnc2sc(C3CCCCC3)cc12 |  |  |
| -0.22 | 3.9 | 0 | 0 | 1.66 |  |  |  |  |  | c1nc(N2CCOCC2)c2c3c(sc2n1)CCCC3 |  |  |
|  | 5.22 | -0.55 | -0.13 |  | 6.01 | 0.28 |  | 0.75 |  | c1nc(NC2CC2)c2c3c(sc2n1)CCC3 |  |  |
| -0.41 | 3.89 | 0 | -3 | 0.39 |  |  |  |  |  | c1ccc(-c2csc3ncnc(NC4CCC4)c23)cc1 |  |  |
|  |  |  |  |  |  |  | inactive |  |  | c1nc(NC2CCCCC2)c2c3c(sc2n1)CCCC3 |  |  |
|  | 5.4 | -0.58 | 0 |  | 3.98 | 0.26 |  |  |  | c1nc(NC2CCC2)c2c3c(sc2n1)CCCCCC3 |  |  |
|  |  |  |  |  |  |  | inactive |  |  | c1nc(NC2CCC2)c2cc(C3CCCCC3)sc2n1 |  |  |
|  | 5.53 | -1.3 | 0 |  | 2.96 | 0.05 |  |  |  | c1nc(NC2CC2)c2c3c(sc2n1)CCCCC3 |  |  |
|  | 5.92 | -0.54 | -0.06 |  | 1.19 | 0.29 |  | 0.86 |  | c1nc(NCC2CC2)c2c3c(sc2n1)CCCC3 |  |  |
|  |  |  |  |  |  |  | inactive |  |  | c1nc(NC2CC2)c2cc(C3CCCCC3)sc2n1 |  |  |
|  | 6.27 | -1 | 0 |  | 0.53 | 0.1 |  |  |  | c1nc(NC2CC2)c2c3c(sc2n1)CCCCCC3 |  |  |
|  |  |  |  |  |  |  | inactive |  |  | Cc1sc2ncnc(NC3CC3)c2c1C |  |  |
|  | 5.37 | -0.76 | 0 |  | 4.23 | 0.17 |  |  |  | c1nc(N2CCCC2)c2c3c(sc2n1)CCCC3 |  |  |
| -0.57 | 4.22 | 0 | -3 | 0.27 | 60 |  |  |  |  | CCN(CC)c1ncnc2scc(-c3ccccc3)c12 |  |  |
|  |  |  |  |  |  |  | inactive |  |  | CCN(CC)c1ncnc2sc3c(c12)CCCCC3 |  |  |
|  | 5.54 | -0.9 |  |  | 2.88 | 0.13 |  |  |  | Cc1sc2ncnc(NC3CCC3)c2c1C |  |  |

| SMILES | log(activity) [1] | pKb [2] | log(activity) [3] | log(activity) [4] | Activity index [1] | Kb [2] [µM] | Efficacy [3] | Activity [5] | Intrinsic activity [4] | Activity [7] | activity at 100 µM [6] [%] | Kb [8] [µM] |
| --- | --- | --- | --- | --- | --- | --- | --- | --- | --- | --- | --- | --- |
| c1nc(N2CCNCC2)c2c3c(sc2n1)CCCC3 |  | 4.7 | 0 | -3 |  | 20 |  |  |  |  |  | 21.4 |
